# According to ChEMBL document CHEMBL1153878, “Hansch analysis of veratric acid derivatives as antimicrobial agents” (2009):
# How the values were obtained:
# Assay type in all cases: functional
# Staphylococcus aureus = assay: Antibacterial activity against Staphylococcus aureus MTCC 1430 by serial dilution method; set-up: -logMIC: scale not given here; settings: for MIC: Staphylococcus aureus, MTCC 1430, read-out: MIC
# Method in brief: (§1)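 Tube serial dilution in 1 ml sterile double strength nutrient broth I.P., test range […] per ml. Inoculum: […] of a saline suspension at 10⁵ cfu/ml from a fresh 24-h culture, grown in double strength nutrient broth at 37 ± 1 °C. […] Exact MIC refined by further dilution of the stock.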
# Escherichia coli = assay: Antibacterial activity against Escherichia coli MTCC 739 by serial dilution method; set-up: -logMIC: scale not given here; settings: for MIC: Escherichia coli, MTCC 739, read-out: MIC; method in brief: as §1
# Aspergillus niger = assay: Antifungal activity against Aspergillus niger MTCC 2425 by serial dilution method; set-up: -logMIC: scale not given here; settings: for MIC: Aspergillus niger, MTCC 2425, read-out: MIC
# Bacillus subtilis = assay: Antibacterial activity against Bacillus subtilis MTCC 2423 by serial dilution method; set-up: -logMIC: unit not given here; settings: for MIC: Bacillus subtilis, MTCC 2423, read-out: MIC; method in brief: as §1
# Candida albicans = assay: Antifungal activity against Candida albicans MTCC 227 by serial dilution method; set-up: -logMIC: unit not given here; settings: for MIC: Candida albicans, MTCC 227, read-out: MIC
Compound,-logMIC (Staphylococcus aureus),MIC (Staphylococcus aureus),-logMIC (Escherichia coli),MIC (Escherichia coli),-logMIC (Aspergillus niger),MIC (Aspergillus niger),-logMIC (Bacillus subtilis),MIC (Bacillus subtilis),-logMIC (Candida albicans),MIC (Candida albicans)
COc1ccc(C(=O)Oc2cccc3cccnc23)cc1OC,1.45,11 µg/mL,1.56,8.5 µg/mL,1.34,14 µg/mL,1.53,9 µg/mL,1.35,13.5 µg/mL
CCOC(=O)c1ccc(OC)c(OC)c1,0.98,22 µg/mL,1.02,20 µg/mL,1.23,12 µg/mL,1.12,16 µg/mL,1.23,12 µg/mL
COc1ccc(C(=O)NN)cc1OC,0.93,23 µg/mL,0.93,23 µg/mL,1.12,15 µg/mL,1.15,14 µg/mL,1.15,14 µg/mL
OC(Cn1cncn1)(Cn1cncn1)c1ccc(F)cc1F [FLUCONAZOLE],–,–,–,–,2.64,–,–,–,2.64,–
O=C(O)c1cn(C2CC2)c2cc(N3CCNCC3)c(F)cc2c1=O [CIPROFLOXACIN],3.33,–,3.33,–,–,–,3.33,–,–,–
COc1ccc(C(=O)N2CCCCC2)cc1OC,1.15,17.5 µg/mL,1.1,20 µg/mL,1.28,13 µg/mL,1.33,12 µg/mL,1.25,14 µg/mL
COc1ccc(C(N)=O)cc1OC,0.9,23 µg/mL,0.95,20 µg/mL,1.2,11 µg/mL,1.09,15 µg/mL,1.25,10 µg/mL
COc1ccc(C(=O)OCc2ccccc2)cc1OC,1.1,21.5 µg/mL,1.18,18 µg/mL,1.29,14 µg/mL,1.34,12.5 µg/mL,1.3,13.5 µg/mL
COc1ccc(NC(=O)c2ccc(OC)c(OC)c2)cc1,1.2,18 µg/mL,1.18,19 µg/mL,1.4,11.5 µg/mL,1.38,12 µg/mL,1.36,12.5 µg/mL
COc1ccc(C(=O)O)cc1OC [VERATRIC ACID],1.01,18 µg/mL,1.06,16 µg/mL,1.11,14 µg/mL,1.31,9 µg/mL,1.22,11 µg/mL
COc1ccccc1NC(=O)c1ccc(OC)c(OC)c1,1.23,17 µg/mL,1.23,17 µg/mL,1.32,14 µg/mL,1.34,13 µg/mL,1.29,15 µg/mL
CCCNC(=O)c1ccc(OC)c(OC)c1,1.08,19 µg/mL,1.08,19 µg/mL,1.28,12 µg/mL,1.23,13 µg/mL,1.25,12.5 µg/mL
COc1ccc(C(=O)Nc2ccccc2)cc1OC,1.05,23 µg/mL,1.04,23 µg/mL,1.29,13 µg/mL,1.25,14 µg/mL,1.2,16 µg/mL
COc1ccc(C(=O)NCc2ccccc2)cc1OC,1.15,19 µg/mL,1.15,19 µg/mL,1.36,12 µg/mL,1.32,13 µg/mL,1.32,13 µg/mL
CCCCCCCOC(=O)c1ccc(OC)c(OC)c1,1.25,16 µg/mL,1.3,14 µg/mL,1.37,12 µg/mL,1.35,12.5 µg/mL,1.25,16 µg/mL
CCNC(=O)c1ccc(OC)c(OC)c1,0.95,23.5 µg/mL,1.01,20 µg/mL,1.26,11.5 µg/mL,1.21,13 µg/mL,1.31,10 µg/mL
